Measured values collected from several papers.
Each line is one published result; the experiments were not run side by side.
Target: Protein kinase C epsilon type (PRKCE, Homo sapiens, UniProt Q02156)
Residues used in one study (Q02156 1-737): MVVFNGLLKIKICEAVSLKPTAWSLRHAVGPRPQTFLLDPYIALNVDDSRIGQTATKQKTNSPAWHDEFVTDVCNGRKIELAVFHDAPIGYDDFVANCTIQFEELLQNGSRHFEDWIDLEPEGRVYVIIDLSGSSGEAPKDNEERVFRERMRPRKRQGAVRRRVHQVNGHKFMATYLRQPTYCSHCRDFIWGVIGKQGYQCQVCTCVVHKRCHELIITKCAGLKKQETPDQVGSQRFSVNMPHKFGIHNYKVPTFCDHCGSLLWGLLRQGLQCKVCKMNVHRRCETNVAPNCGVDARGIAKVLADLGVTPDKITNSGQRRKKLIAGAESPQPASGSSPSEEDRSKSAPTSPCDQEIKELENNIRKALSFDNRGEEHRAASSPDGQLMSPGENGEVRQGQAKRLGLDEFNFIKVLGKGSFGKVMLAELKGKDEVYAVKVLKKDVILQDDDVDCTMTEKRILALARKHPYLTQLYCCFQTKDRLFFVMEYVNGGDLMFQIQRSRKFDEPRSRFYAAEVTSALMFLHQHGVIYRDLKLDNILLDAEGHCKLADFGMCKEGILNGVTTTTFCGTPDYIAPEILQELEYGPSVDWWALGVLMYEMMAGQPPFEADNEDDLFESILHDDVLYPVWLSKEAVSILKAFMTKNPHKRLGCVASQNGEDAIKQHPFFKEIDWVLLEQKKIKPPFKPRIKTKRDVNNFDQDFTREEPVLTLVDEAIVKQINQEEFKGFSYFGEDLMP

SMILES	assay	setting	endpoint	result
CO[C@@H]1[C@H](N(C)C(=O)c2ccccc2)C[C@H]2O[C@]1(C)n1c3ccccc3c3c4c(c5c6ccccc6n2c5c31)C(=O)NC4	enzyme activity, inhibitor	1 µM	inhibition	92%
Cc1ccc(NC(=O)c2ccnc(C(F)(F)F)c2)cc1-c1cc(OCCO)nc(N2CCOCC2)c1	binding	1 µM	remaining binding	75%
COc1ccc2oc(-c3ccc4nc(N)oc4c3)c/c(=N\c3ccccc3NC(=O)CCN)c2c1	binding	1 µM	remaining binding	106%
CCCCC(=O)Nc1ccc(-c2ccc3ncn(CCC)c(=O)c3c2)cn1	binding, competition with immobilised ligand	0.5 µM	remaining binding	83%
CC#CC(=O)N1CCC[C@H]1c1nc(-c2ccc(C(=O)Nc3ccccn3)cc2)c2c(N)nccn12	enzyme activity, inhibitor	1 µM	inhibition	0%
N#Cc1ccc(NC(=O)Nc2ccccc2)cc1	cell-free assay, competition with immobilised ligand	25 µM	remaining binding	100%
C[C@H]1CC[C@H](n2c3cnccc3c3cnc(Nc4ccc5c(n4)CCN(C(=O)CO)C5)nc32)CC1	cell-free assay	1 µM	remaining signal	100%
C1=C/COCc2cc(ccc2OCCN2CCCC2)Nc2nccc(n2)-c2cccc(c2)COC/1	binding	0.1 µM	remaining binding	68%
C#Cc1cnc(Nc2ccnc(CO)c2)nc1Nc1ccccc1S(C)(=O)=NC#N (stereo not drawn)	cell-free assay	1 µM	remaining signal	62%
